Measurements as given in paper PMC6334763 (Archives of biochemistry and biophysics, 2018).
Like-named read-outs stand apart in the source and are kept apart here.

How the values were obtained:
Bm-iAANAT3 [1] = molecular target: T1, Bm-iAANAT3 (Bombyx mori, UniProt D7EZJ9); test: Dead-end and product inhibition analysis; assay type: biochemical; conditions: for inhibition pattern vs. acetyl-CoA: acetyl-CoA varied, tryptamine fixed; for inhibition pattern vs. tryptamine: tryptamine varied, acetyl-CoA fixed
Summary of the method: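 Same Ni-purified Bm-iAANAT3. Initial velocities were measured at several fixed inhibitor levels: oleoyl-CoA at 0, 250 and 500 nM; tyrosol at 0, 150 and 300 μM. In one series, tryptamine was held at 100 μM while acetyl-CoA was varied at 10, 25, 50 and 100 μM. In the other, acetyl-CoA was held at 100 μM while tryptamine was varied at 50, 100, 150 and 300 μM.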

Bm-iAANAT3 [2] = molecular target: T1, Bm-iAANAT3; conditions: cited from earlier work
Bm-iAANAT3 [3] = molecular target: T1, Bm-iAANAT3; test: Steady-state kinetic characterization with Ellman's reagent; assay type: biochemical; conditions: for kcat: 300 mM Tris pH 8.0
[4] = molecular target: T2, E27A mutant of Bm-iAANAT3 (Bombyx mori, UniProt D7EZJ9, E27A); test: Steady-state kinetic constants of the E27A mutant; assay type: biochemical; conditions: E27A mutant compared with wild-type Bm-iAANAT3
T2 sequence (D7EZJ9 1-213 E27A): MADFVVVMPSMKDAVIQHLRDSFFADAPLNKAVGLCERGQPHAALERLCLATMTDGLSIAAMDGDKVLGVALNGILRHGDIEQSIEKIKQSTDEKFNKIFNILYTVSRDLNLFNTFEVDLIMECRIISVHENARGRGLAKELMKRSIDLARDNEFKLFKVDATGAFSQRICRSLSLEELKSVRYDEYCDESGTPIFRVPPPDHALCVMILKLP

Bm-iAANAT3 [5] = molecular target: T1, Bm-iAANAT3; test: Activity-based substrate screening; assay type: biochemical; conditions: rate of CoA-SH release above enzyme-independent acyl-CoA hydrolysis
Summary of the method: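 Enzyme: Bm-iAANAT3 expressed from pET28a in E. coli BL-21(DE3), induced with 1.0 mM IPTG for 4 h at 37°C, and Ni-chelate purified. Acetyl-CoA or oleoyl-CoA at 500 μM was tested separately against pooled amines, each at 20 mM or 60 mM, in 300 mM Tris pH 8.0 with 150 μM DTNB. Initial rates came from CoA release at 412 nm (ε₄₁₂ = 13,600 M⁻¹ cm⁻¹), minus background thioester hydrolysis.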

[6] = substrate: CC(=O)SCCNC(=O)CCNC(=O)[C@H](O)C(C)(C)COP(=O)(O)OP(=O)(O)OC[C@H]1O[C@@H](n2cnc3c(N)ncnc32)[C@H](O)[C@@H]1OP(=O)(O)O; test: Steady-state kinetic constants of the E27A mutant; assay type: biochemical, Bombyx mori; conditions: other: E27A mutant; named substrate varied; pH 8.0
[7] = substrate: NCCc1c[nH]c2ccccc12; test: Steady-state kinetic constants of the E27A mutant; assay type: biochemical, Bombyx mori; conditions: other: E27A mutant; named substrate varied; pH 8.0
[8] = binding to free Bm-iAANAT3, ITC and/or NMR
[9] = acyl-CoA substrate varied, 8.0 mM tryptamine, 22°C
[10] = amine substrate varied, 500 μM acetyl-CoA, 22°C
[11] = amine substrate varied, 500 μM acetyl-CoA, 22°C, 300 mM Tris pH 8.0, 150 μM DTNB

Molecule: CC(=O)NCCc1c[nH]c2ccccc12 [N-acetyltryptamine]
- inhibition pattern vs. acetyl-CoA (Bm-iAANAT3 [1]): competitive
- inhibition pattern vs. tryptamine (Bm-iAANAT3 [1]): noncompetitive
- effect of added CoA-SH on binding (Bm-iAANAT3 [2]; addition of CoA-SH): not affected
- effect of added acetyl-CoA on binding (Bm-iAANAT3 [2]; addition of acetyl-CoA): eliminated
- Kd (Bm-iAANAT3 [2]; [8]): 12 ± 3 µM

Molecule: CCCCCC(=O)SCCNC(=O)CCNC(=O)C(O)C(C)(C)COP(=O)(O)OP(=O)(O)OC[C@H]1O[C@@H](n2cnc3c(N)ncnc32)[C@H](O)[C@@H]1OP(=O)(O)O (stereo partly shown) [hexanoyl-CoA]
- kcat (Bm-iAANAT3 [3]; [9]): 1.3 ± 0.01 s⁻¹

Molecule: NCCc1c[nH]c2ccccc12 [Tryptamine]
- fold increase in Km, E27A mutant vs wild-type [4]: 100 fold
- Kd (Bm-iAANAT3 [2]; [8]): 220 ± 8 µM

Molecule: CC(C)(COP(=O)(O)OP(=O)(O)OC[C@H]1O[C@@H](n2cnc3c(N)ncnc32)[C@H](O)[C@@H]1OP(=O)(O)O)[C@@H](O)C(=O)NCCC(=O)NCCSC(=O)CC(=O)O [malonyl-CoA]
- kcat (Bm-iAANAT3 [3]; [9]): 13 ± 1.5 s⁻¹
- fold lower (kcat/Km) than (kcat/Km) of decanoyl-CoA (Bm-iAANAT3 [3]; acyl-CoA substrates, 8.0 mM tryptamine): ~ 6 fold
- substrate activity as acyl-CoA donor (Bm-iAANAT3 [5]): is a substrate

Molecule: OCCc1ccc(O)cc1 [tyrosol]
- Ki (Bm-iAANAT3 [1]; Ki,i, uncompetitive vs. acetyl-CoA (varied), tryptamine fixed at 100 μM): 230 ± 10 µM
- Ki (Bm-iAANAT3 [1]; Ki,s, competitive vs. tryptamine (varied), acetyl-CoA fixed at 100 μM): 90 ± 10 µM
- inhibition pattern vs. acetyl-CoA (Bm-iAANAT3 [1]): uncompetitive
- inhibition pattern vs. tryptamine (Bm-iAANAT3 [1]): competitive

Molecule: NC[C@H](O)c1ccc(O)c(O)c1 [Norepinephrine]
- kcat (Bm-iAANAT3 [3]; [10]): 5.3 ± 0.07 s⁻¹
- Km (Bm-iAANAT3 [3]; [11]): 0.14 ± 0.0086 mM

Molecule: NCCc1c[nH]cn1 [Histamine]
- kcat (Bm-iAANAT3 [3]; [10]): 33 ± 0.68 s⁻¹
- Km (Bm-iAANAT3 [3]; [11]): 1.7 ± 0.098 mM
- Km (Bm-iAANAT3 [3]; amine substrate, as given in the text in mM, 500 μM acetyl-CoA): 1.7 ± 0.1 mM

Molecule: CCCCCCCC/C=C\CCCCCCCC(=O)SCCNC(=O)CCNC(=O)[C@H](O)C(C)(C)COP(=O)(O)OP(=O)(O)OC[C@H]1O[C@@H](n2cnc3c(N)ncnc32)[C@H](O)[C@@H]1OP(=O)(O)O [oleoyl-CoA]
- substrate activity as acyl-CoA donor (Bm-iAANAT3 [5]): no initial velocity increase
- inhibition pattern vs. acetyl-CoA (Bm-iAANAT3 [1]): competitive
- Ki (Bm-iAANAT3 [1]; read-out: Ki,s, competitive vs. acetyl-CoA (varied), tryptamine fixed at 100 μM): 0.22 ± 0.02 µM
- inhibition pattern vs. tryptamine (Bm-iAANAT3 [1]): noncompetitive

Molecule: CCCCCCCCCC(=O)SCCNC(=O)CCNC(=O)[C@H](O)C(C)(C)COP(=O)(O)OP(=O)(O)OC[C@H]1O[C@@H](n2cnc3c(N)ncnc32)[C@H](O)[C@@H]1OP(=O)(O)O [decanoyl-CoA]
- kcat (Bm-iAANAT3 [3]; [9]): 0.05 ± 0.004 s⁻¹

Molecule: CCCC(=O)SCCNC(=O)CCNC(=O)[C@H](O)C(C)(C)COP(=O)(O)OP(=O)(O)OC[C@H]1O[C@@H](n2cnc3c(N)ncnc32)[C@H](O)[C@@H]1OP(=O)(O)O [Butyryl, buytryl-CoA]
- kcat (Bm-iAANAT3 [3]; [9]): 4.0 ± 0.04 s⁻¹

Molecule: OCCc1c[nH]c2ccccc12 [tryptophol]
- Kd (Bm-iAANAT3 [2]; [8]): 230 ± 12 µM
- Kd (Bm-iAANAT3 [2]; in the presence of acetyl-CoA): 50 ± 2 µM

Molecule: NCCc1ccc(O)c(O)c1 [Dopamine]
- kcat (Bm-iAANAT3 [3]; [10]): 55 ± 1.1 s⁻¹
- Km (Bm-iAANAT3 [3]; [11]): 0.33 ± 0.023 mM

Molecule: NCCc1ccc(O)cc1 [Tyramine]
- kcat (Bm-iAANAT3 [3]; [10]): 27 ± 0.6 s⁻¹
- Km (Bm-iAANAT3 [3]; [11]): 0.063 ± 0.0067 mM

Molecule: CC(=O)SCCNC(=O)CCNC(=O)[C@H](O)C(C)(C)COP(=O)(O)OP(=O)(O)OC[C@H]1O[C@@H](n2cnc3c(N)ncnc32)[C@H](O)[C@@H]1OP(=O)(O)O [acetyl-CoA]
- kcat (Bm-iAANAT3 [3]; [9]): 64 ± 0.7 s⁻¹
- Kd (Bm-iAANAT3 [2]; [8]): 0.7 µM

Molecule: CC(C)(COP(=O)(O)OP(=O)(O)OC[C@H]1O[C@@H](n2cnc3c(N)ncnc32)[C@H](O)[C@@H]1OP(=O)(O)O)[C@@H](O)C(=O)NCCC(=O)NCCS [CoA-SH]
- Kd (Bm-iAANAT3 [2]; [8]): 30 ± 1 µM

Molecule: CCCCCCCC(=O)SCCNC(=O)CCNC(=O)[C@H](O)C(C)(C)COP(=O)(O)OP(=O)(O)OC[C@H]1O[C@@H](n2cnc3c(N)ncnc32)[C@H](O)[C@@H]1OP(=O)(O)O [octanoyl-CoA]
- kcat (Bm-iAANAT3 [3]; [9]): 0.36 ± 0.005 s⁻¹

B1: E27A mutant of Bm-iAANAT3 (Bombyx mori; E27A) (protein)
chain: T2 sequence (D7EZJ9 1-213 E27A)
- Km [6]: 20 ± 2.2 µM
- kcat [6]: 4.0 ± 0.09 × 10^−2 s^−1
- Km [7]: 9400 ± 990 µM
- kcat [7]: 8.0 ± 0.3 × 10 s^−1
